Test results as given in the RNAGym collection of RNA variant scans (doi:10.1101/gad.245936.114).
Fewer inactive variants are shown than the library holds.

B1: tRNA (parent)
chain: CUCUCGGUAGCCAAGUUGGUUUAAGGCGCAAGACUUUAAUUUAUCACUACGAAAUCUUGAGAUCGGGCGUUCGACUCGCCCCCGGGAGAUUUUUUCCUCGAGCAA

Variants of: B1
Assay: nonsense suppression (GFP-seq) (ratio to wild type); higher = more function; SUP4oc tRNA, yeast GFP reporter sort-seq
In short: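 Yeast were grown in raffinose/galactose medium with 80 mg/L adenine, each strain bearing a genome-integrated ochre-suppressor tRNA variant from a ~3% random-mutation library, a galactose-driven GFP ochre reporter, and RFP. After sorting into GFP/RFP bins, every bin was sequenced on an Illumina platform at phred ≥30. The GFPSEQ value, a measure of nonsense suppression, is the weighted bin median GFP/RFP relative to the unmutated parent tRNA, using each variant's estimated cell share per bin as the weight. Only variants with ≥100 reads and ≥30 cells were included.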

Going from G10C G73C A87U to U55C C75G, the nonsense suppression rises from at most 0.026 to 1.16.

Compared with U22G A54U, C1U U2G U20G C29A is lower in nonsense suppression: 1.12 for the first, at most 0.026 for the second.

Going from G59C A60C U71G G78A to C1G G73A, the nonsense suppression rises from at most 0.026 to 0.0631.

Going from C68G U70C to A9C A54U, the nonsense suppression rises from at most 0.026 to 1.21.

C12U A13C U20A and U8A G67C U71G cannot be ordered by nonsense suppression: at most 0.026 for the first, at most 0.026 for the second.

First: A24C
Second: G10U A54C G86C
The nonsense suppression of the first is higher: 1.13 for the first, at most 0.026 for the second.

Compared with G78A A87C, U35A G73U G84C is lower in nonsense suppression: 0.032 for the first, at most 0.026 for the second.

Compared with U2C G78A, G32A U70A C72A is lower in nonsense suppression: 0.0386 for the first, at most 0.026 for the second.

First: U17G A60C
Second: C1U A62G C80A
The nonsense suppression of the first is higher: 0.188 for the first, at most 0.026 for the second.

First: G26C C34U G61A C82A G85C G86A
Second: G10U C27A
The nonsense suppression of the first is lower: at most 0.026 for the first, 0.119 for the second.

Compared with C29U U76C, U22G is higher in nonsense suppression: 0.772 for the first, 0.989 for the second.

U2A C29A C56A A60U and U8G A60G cannot be ordered by nonsense suppression: at most 0.026 for the first, at most 0.026 for the second.

Going from A9G G10U to A13U G69C, the nonsense suppression falls from 0.0476 to 0.0304.

First: C27A U55C
Second: U57C G61A
The nonsense suppression of the first is higher: 0.0902 for the first, 0.0312 for the second.

Compared with G7C A9U, C11G A23G C34A C81U is lower in nonsense suppression: 0.0428 for the first, at most 0.026 for the second.

Going from C27U G65A to U8C A9U A54U, the nonsense suppression falls from 0.0374 to at most 0.026.

Going from U4C A9C G84A to U2G G85A, the nonsense suppression falls from 0.0602 to at most 0.026.

First: G73C C83A
Second: U4C C29A
The nonsense suppression of the first is lower: at most 0.026 for the first, 1.11 for the second.

Going from U2C C27A C82U to U4G A9C, the nonsense suppression rises from at most 0.026 to 0.0511.

Compared with U20C A89U, A62G C75U C83A is lower in nonsense suppression: 0.0684 for the first, at most 0.026 for the second.

Compared with C12U A23G, A54C U63A is higher in nonsense suppression: 0.0776 for the first, 0.377 for the second.

First: U8A G25C U70A
Second: C75A G78A
The nonsense suppression of the first is lower: at most 0.026 for the first, 0.698 for the second.

G15C A33U G61A and U22C G59C cannot be ordered by nonsense suppression: at most 0.026 for the first, at most 0.026 for the second.

C11U G19A G25A C29U G59A and G26C G67A cannot be ordered by nonsense suppression: at most 0.026 for the first, at most 0.026 for the second.

Compared with G7U G85U, U16G C79U is higher in nonsense suppression: at most 0.026 for the first, 0.852 for the second.

Compared with U16C U21C A31U, U16G A54U is higher in nonsense suppression: 0.204 for the first, 1.18 for the second.

Going from U21G U71C to C1A C80U, the nonsense suppression rises from 0.0265 to 0.0314.

Going from U4A U63A to C11G U16G G66A, the nonsense suppression falls from 0.155 to at most 0.026.

First: C5U U20C
Second: A13U U16A G85U
The nonsense suppression of the first is lower: at most 0.026 for the first, 0.173 for the second.

First: U2C G18C G25U A54C U57C G61U U70G
Second: C27U A74C
The nonsense suppression of the first is lower: at most 0.026 for the first, 0.0355 for the second.

First: U17C A62G U70C
Second: A31G A87G
The nonsense suppression of the first is lower: at most 0.026 for the first, 0.762 for the second.

Going from U16G U22A to U21C G28U A31U A33G G78U C79A, the nonsense suppression falls from 0.872 to at most 0.026.

Compared with A9G A31G, G7C U55C is lower in nonsense suppression: 0.259 for the first, 0.0823 for the second.

Going from G15A U20G to G15A G73C C75G, the nonsense suppression falls from 0.189 to at most 0.026.

A9C G69A and U2A C27U A31G U57C cannot be ordered by nonsense suppression: at most 0.026 for the first, at most 0.026 for the second.

Going from U21C U63G to U35A G59A G67A, the nonsense suppression falls from 0.805 to at most 0.026.

Compared with C5U G28C, U21C U63A is higher in nonsense suppression: 0.0292 for the first, 1.12 for the second.

First: U21G U55C
Second: U57A G85U
The nonsense suppression of the first is higher: 0.208 for the first, 0.0736 for the second.

C11U G18U U58G and G6A A13G cannot be ordered by nonsense suppression: at most 0.026 for the first, at most 0.026 for the second.

First: A23G A60G
Second: U2C C5A C75U C83A
The nonsense suppression of the first is higher: 0.0474 for the first, at most 0.026 for the second.

First: C3A G78A
Second: U4C G86A
The nonsense suppression of the first is lower: 0.0776 for the first, 1.09 for the second.

Compared with U57A G66A G78C C82A, U21C A24G is higher in nonsense suppression: at most 0.026 for the first, 0.0906 for the second.

Going from A62G G78U to U17A A24C, the nonsense suppression rises from 0.0339 to 0.902.

Going from A24C U71A G78C C80A A87G to A13G A24U, the nonsense suppression rises from at most 0.026 to 0.0411.

C12A G18U G66A U70C C77G C83U and C1U G32U U55A A62C G67C cannot be ordered by nonsense suppression: at most 0.026 for the first, at most 0.026 for the second.

Compared with U17C G28A G61C, A13C G18C U20G A31U is lower in nonsense suppression: 0.716 for the first, 0.134 for the second.

Going from C3U C12G to G65A C75A, the nonsense suppression rises from at most 0.026 to 0.109.

G18C A24C A33U and G26U U71C cannot be ordered by nonsense suppression: at most 0.026 for the first, at most 0.026 for the second.

First: U22C A31G A74C
Second: G78U G84A
The nonsense suppression of the first is lower: at most 0.026 for the first, 0.0428 for the second.

Compared with U4G U71A, U20A G73C is lower in nonsense suppression: 0.0967 for the first, 0.0366 for the second.

Going from U22A A24C C68U to A9G G61A A87G, the nonsense suppression falls from 0.215 to 0.188.

First: A24C U55C
Second: A23C U76G
The nonsense suppression of the first is higher: 0.365 for the first, at most 0.026 for the second.

Compared with A60U A62G, C12U C29U is higher in nonsense suppression: 0.112 for the first, 0.206 for the second.

First: C56U U58C G66U
Second: G7U A54C
The nonsense suppression of the first is lower: at most 0.026 for the first, 0.0394 for the second.

Going from A33G U63C to C34A U55A C80A, the nonsense suppression falls from 0.11 to at most 0.026.

C27A G84A G86C and A54U C56G C72A cannot be ordered by nonsense suppression: at most 0.026 for the first, at most 0.026 for the second.

Going from U4C U20C to A13U A54U, the nonsense suppression falls from 1.05 to 0.728.

U4C G61U C79G A89G and G61C G69C C79G G84C cannot be ordered by nonsense suppression: at most 0.026 for the first, at most 0.026 for the second.

Going from C11A U16C to U20A C75G, the nonsense suppression rises from at most 0.026 to 0.473.

Compared with U63C C82U, U20G U63G is higher in nonsense suppression: 0.449 for the first, 0.495 for the second.

Compared with U17A U63A U76C, A14C G65A is lower in nonsense suppression: 0.155 for the first, at most 0.026 for the second.

First: A60G C75A
Second: U8G U17G G69U C80G
The nonsense suppression of the first is higher: 0.976 for the first, at most 0.026 for the second.

Going from C11U G26A U63C to U8G G15C, the nonsense suppression falls from 0.212 to at most 0.026.

Going from G85A to C5A C64A C77A, the nonsense suppression falls from 0.982 to at most 0.026.

First: A54G C79U
Second: U4C U22C G86A
The nonsense suppression of the first is lower: 0.0263 for the first, 1.16 for the second.

Going from G67A G84U to U20A U22C, the nonsense suppression rises from 0.0504 to 1.11.

Compared with G61A C83A, C5U A30U is higher in nonsense suppression: 0.0363 for the first, 0.138 for the second.

Going from A24G U63G C80A G85C to C29A G85A, the nonsense suppression rises from at most 0.026 to 0.115.

Going from U21A A24U to U55C U58G, the nonsense suppression falls from 0.184 to at most 0.026.

C3G U20G G69A U70C and G15A G26U U55A cannot be ordered by nonsense suppression: at most 0.026 for the first, at most 0.026 for the second.

First: U55C
Second: A30G A33U
The nonsense suppression of the first is higher: 1.09 for the first, at most 0.026 for the second.

A54C G67U and C11A U71C A89G cannot be ordered by nonsense suppression: at most 0.026 for the first, at most 0.026 for the second.

A74G G78C G86C and C11U C12A G88A cannot be ordered by nonsense suppression: at most 0.026 for the first, at most 0.026 for the second.

Going from G59U A62C A89G to U17G G19A, the nonsense suppression rises from at most 0.026 to 0.204.

Going from A9U C11U G32C C34G A54U to U17C A62C, the nonsense suppression rises from at most 0.026 to 0.734.

Going from G28A U76C to U4C C83U, the nonsense suppression rises from 1.09 to 1.17.

Going from U2C G19C U35A to U2C A23G, the nonsense suppression rises from at most 0.026 to 0.0274.

Going from A60U C81U to C3G G84U, the nonsense suppression falls from 0.818 to at most 0.026.

First: G65C U76A
Second: C1U G78A
The nonsense suppression of the first is lower: at most 0.026 for the first, 0.0525 for the second.

First: C12U G84U
Second: C79A G84C
The nonsense suppression of the first is higher: 0.117 for the first, at most 0.026 for the second.

Going from U16A U17G to A13C G88A, the nonsense suppression falls from 1.16 to 0.0766.

First: U17C A60C
Second: U8C C80G
The nonsense suppression of the first is higher: 0.196 for the first, at most 0.026 for the second.

Compared with U4G G73U, U16C A30G is higher in nonsense suppression: 0.0898 for the first, 1.17 for the second.

U22C G25C G32C A62C C64G showed a nonsense suppression of at most 0.026.
